Measured values as given in ChEMBL document CHEMBL4840330, “Secoiridoids from Dogwood (Cornus officinalis) Potentiate Progesterone Signaling” (J Nat Prod, 2021).
Calls of active or inactive are those of the source.

Key:
[1] = target: T1, Progesterone receptor (Homo sapiens) (UniProt P06401); test: Induction of progesterone receptor B in human Ishikawa cells assessed as induction of PRE/Luc transcriptional activity at 10 uM measured after 24 hrs by luciferase reporter gene assay; assay type: cell-based
T1 sequence (whole entry): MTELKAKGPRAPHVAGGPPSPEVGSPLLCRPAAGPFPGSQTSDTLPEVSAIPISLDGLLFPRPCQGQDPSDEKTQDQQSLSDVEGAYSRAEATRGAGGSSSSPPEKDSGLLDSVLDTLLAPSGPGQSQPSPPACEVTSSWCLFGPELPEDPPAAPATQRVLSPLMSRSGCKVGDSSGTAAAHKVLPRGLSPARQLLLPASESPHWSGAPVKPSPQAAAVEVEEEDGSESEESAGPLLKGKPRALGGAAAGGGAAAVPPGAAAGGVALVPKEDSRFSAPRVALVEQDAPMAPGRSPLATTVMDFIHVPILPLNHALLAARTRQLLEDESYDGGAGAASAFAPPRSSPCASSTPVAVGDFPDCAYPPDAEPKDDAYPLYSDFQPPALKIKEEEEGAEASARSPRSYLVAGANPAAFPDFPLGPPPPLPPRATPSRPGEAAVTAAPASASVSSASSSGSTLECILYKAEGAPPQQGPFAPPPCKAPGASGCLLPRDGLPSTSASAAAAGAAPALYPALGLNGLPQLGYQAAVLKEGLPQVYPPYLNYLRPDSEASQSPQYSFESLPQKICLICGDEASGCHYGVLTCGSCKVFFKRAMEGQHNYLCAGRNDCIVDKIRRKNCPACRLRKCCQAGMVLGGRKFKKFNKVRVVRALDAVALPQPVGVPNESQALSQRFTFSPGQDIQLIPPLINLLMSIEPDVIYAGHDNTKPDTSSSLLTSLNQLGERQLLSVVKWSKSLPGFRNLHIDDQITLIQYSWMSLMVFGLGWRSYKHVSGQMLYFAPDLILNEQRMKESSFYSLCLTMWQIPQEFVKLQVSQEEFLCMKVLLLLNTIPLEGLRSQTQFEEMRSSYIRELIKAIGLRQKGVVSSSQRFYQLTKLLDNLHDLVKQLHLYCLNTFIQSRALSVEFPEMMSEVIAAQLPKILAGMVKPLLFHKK
Method in brief: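 Ishikawa cells stably expressing PR-B; test agent alone at 10 μM; PRE-driven luciferase reporter read-out; n≥3; mean ± SEM.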

[2] = target: T1, Progesterone receptor (Homo sapiens); test: Potentiation of progesterone receptor B in progesterone-stimulated human Ishikawa cells assessed as induction of PRE/Luc transcriptional activity at 10 uM measured after 24 hrs by luciferase reporter gene assay relative to control
Method in brief: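 Ishikawa cells stably expressing PR-B co-treated with 1 nM progesterone plus test agent at 10 μM; PRE-luciferase reporter activity compared with 1 nM progesterone alone; n≥3; mean ± SEM, significance by p-value thresholds.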

Row | SMILES | Activity [1] | Activity ([2]; filed as activator) [%] | Activity [2] [%]
1 | C=C[C@H]1C(O[C@@H]2O[C@H](CO)[C@@H](O)[C@H](O)[C@H]2O)OC=C(C(=O)O)[C@H]1CC(=O)O (stereo partly specified) | inactive | – | –
2 | C=C[C@H]1[C@H](O[C@@H]2O[C@H](CO)[C@@H](O)[C@H](O)[C@H]2O)OC=C(C(=O)OC)[C@H]1CCOC(=O)c1cc(O)c(O)c(O)c1 | inactive | 43 | –
3 | C=C[C@H]1[C@H](O[C@@H]2O[C@H](CO)[C@@H](O)[C@H](O)[C@H]2O)OC=C(C(=O)O)[C@H]1CCOC(=O)c1cc(O)c(O)c(O)c1 | inactive | 42 | –
4 | COC(=O)C1=CO[C@@H](O[C@@H]2O[C@H](CO)[C@@H](O)[C@H](O)[C@H]2O)[C@@H]2[C@H](C)O[C@@H](OC)C[C@H]12 | inactive | – | 18
5 | C=C[C@H]1[C@H](O[C@@H]2O[C@H](CO)[C@@H](O)[C@H](O)[C@H]2O)OC=C2C(=O)OCC[C@H]21 | inactive | – | –
6 | COC(=O)C1=CO[C@@H](O[C@@H]2O[C@H](CO)[C@@H](O)[C@H](O)[C@H]2O)[C@@H]2[C@H](C)O[C@H](OC)C[C@H]12 | inactive | – | 29
7 | C=C[C@H]1C(O[C@@H]2O[C@H](CO)[C@@H](O)[C@H](O)[C@H]2O)OC=C(C(=O)OC)[C@H]1CC(=O)O (stereo partly specified) | inactive | – | –
